# ChEMBL document CHEMBL1154944, “Azole-based inhibitors of AKT/PKB for the treatment of cancer” (Bioorg Med Chem Lett, 2010)
# Key:
# [1] = Inhibition of PKA
# [2] = target: T1, RAC-alpha serine/threonine-protein kinase (Homo sapiens, UniProt P31749); test: Inhibition of human AKT1 in human U87MG cells assessed as PRAS40 phosphorylation after 1 hr by ELISA; format: cell-based, U-87MG ATCC
# In short: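 U-87 MG cells in 5% FBS incubated with inhibitor in threefold serial dilutions for 1 h at 37 °C, then lysed. Phospho-PRAS40 (Thr246) quantified by ELISA and normalized to total PRAS40. Mean ± SD where three or more measurements.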
# [3] = target: T1, RAC-alpha serine/threonine-protein kinase; test: Inhibition of AKT1 after 10 mins by [gamma33]ATP assay
# [4] = target: Cyclin-dependent kinase 2 (Homo sapiens, UniProt P24941); test: Inhibition of CDK2
# [5] = Antitumor activity against human U87MG cells xenografted in CD1 nude mouse assessed as inhibition of tumor growth at 30 mg/kg, po QD for 18 days relative to control; format: functional, U-87MG ATCC; conditions: U-87 MG, 432 h, read-out: GI
# In short: (§1)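 10-week-old female CD1 nude mice injected sc in the flank with 5 × 10⁶ U-87 MG cells in DMEM. On day 10, randomized (n = 10) at ~200 mm³, then dosed po once daily for 18 d with supplemented diet. Tumors and body weight recorded twice weekly. Volume = length × width × height, analyzed by RMANOVA versus vehicle.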
# [6] = Cmax in Sprague-Dawley rat at 5 mg/kg, po; format: ADME, organism-based; design: dose 5 mg/kg, route oral; conditions: in vivo
# In short: (§2)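 Male Sprague Dawley rats (n = 3) given 5 mg/kg orally in 2% HPMC, 1% Tween 80, pH 2.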
# [7] = target: Mast/stem cell growth factor receptor Kit (Homo sapiens, UniProt P10721); test: Inhibition of cKIT
# Mast/stem cell growth factor receptor Kit, sequence (P10721 whole entry): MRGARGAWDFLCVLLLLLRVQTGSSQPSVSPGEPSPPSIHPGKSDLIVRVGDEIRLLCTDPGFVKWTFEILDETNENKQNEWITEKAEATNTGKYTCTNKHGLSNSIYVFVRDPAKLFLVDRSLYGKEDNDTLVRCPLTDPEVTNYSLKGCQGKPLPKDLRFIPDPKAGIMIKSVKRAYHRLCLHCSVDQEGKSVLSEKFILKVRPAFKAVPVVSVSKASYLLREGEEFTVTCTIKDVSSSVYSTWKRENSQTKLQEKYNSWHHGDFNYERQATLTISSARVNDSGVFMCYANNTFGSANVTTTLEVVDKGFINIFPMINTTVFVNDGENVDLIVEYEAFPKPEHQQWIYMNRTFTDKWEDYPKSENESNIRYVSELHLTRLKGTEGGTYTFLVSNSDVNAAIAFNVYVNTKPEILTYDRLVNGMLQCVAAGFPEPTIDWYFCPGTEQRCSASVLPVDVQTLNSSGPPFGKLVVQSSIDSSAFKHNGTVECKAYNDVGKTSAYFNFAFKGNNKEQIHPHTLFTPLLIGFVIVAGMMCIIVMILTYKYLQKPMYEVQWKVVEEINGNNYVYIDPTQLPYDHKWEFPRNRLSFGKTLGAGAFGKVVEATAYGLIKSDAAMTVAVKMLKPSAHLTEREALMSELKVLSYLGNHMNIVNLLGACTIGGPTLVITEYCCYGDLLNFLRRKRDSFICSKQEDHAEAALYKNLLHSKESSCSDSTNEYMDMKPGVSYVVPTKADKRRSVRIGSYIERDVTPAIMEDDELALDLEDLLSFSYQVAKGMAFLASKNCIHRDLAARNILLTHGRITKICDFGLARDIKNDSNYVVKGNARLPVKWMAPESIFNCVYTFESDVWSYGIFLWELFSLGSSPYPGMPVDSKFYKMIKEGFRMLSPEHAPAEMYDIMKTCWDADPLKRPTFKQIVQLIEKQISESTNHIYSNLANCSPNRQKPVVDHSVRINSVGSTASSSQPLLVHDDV
# [8] = tested on: Mus musculus; test: Toxicity in human U87MG cells xenografted CD1 nude mouse assessed as loss in body weight po QD for 18 days relative to control; format: organism-based, U-87MG ATCC; conditions: in vivo, 432 h; in short: as §1
# [9] = Volume of distribution at steady state in Sprague-Dawley rat at 2 mg/kg, iv; format: ADME, organism-based; design: dose 2 mg/kg, route intravenous; conditions: in vivo, read-out: Vdss
# In short: (§3)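 Male Sprague Dawley rats (n = 3) given 2 mg/kg intravenously in DMSO.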
# [10] = Oral bioavailability in Sprague-Dawley rat at 5 mg/kg; format: ADME, organism-based; conditions: in vivo; in short: as §2
# [11] = tested on: U-87 MG; test: Inhibition of tumor growth in human U87MG cells xenografted in CD1 nude mouse assessed as tumor volume po QD for 18 days relative to control; format: functional, organism-based; conditions: U-87MG ATCC; in short: as §1
# [12] = tested on: Mus musculus; test: Inhibition of HGF-stimulated AKT signaling pathway in mouse liver assessed as phosphorylated PRAS40 level at 30 mg/kg, po dosed 6 hrs prior to HGF challenge and measured after 5 mins by ELISA; format: functional
# In short: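 Mice (n = 3, female) dosed 30 mg/kg po in 0.1% PBS/BSA. At 6 h, HGF given by tail-vein injection. Livers harvested 5 min later, and phospho- and total PRAS40 measured by ELISA; inhibition taken from pPRAS40/total ratio. Factorial ANOVA with Dunnett's post hoc test.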
# [13] = Plasma concentration in human U87MG cells xenografted CD1 nude mouse at 30 mg/kg, po QD for 18 days measured after 3 hrs post last dose; format: ADME, organism-based, U-87MG ATCC; design: dose 30 mg/kg, route oral
# In short: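 Female CD1 nude mice bearing U-87 MG tumors (n = 10) dosed 30 mg/kg po daily for 18 d. Plasma sampled 3 h after the last dose.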
# [14] = Plasma concentration in mouse at 30 mg/kg, po after 6 hrs; format: ADME, organism-based; design: dose 30 mg/kg, route oral
# [15] = Cytotoxicity against human U87MG cells after 3 days by alamar blue assay; format: functional, cell-based, U-87MG ATCC; conditions: U-87 MG, 72 h
# In short: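 U-87 MG cells seeded at 6000 cells/well in 5% FBS and treated with threefold serial dilutions for three days. Viability read by alamarBlue staining.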
# [16] = AUC (0 to 24 hrs) in Sprague-Dawley rat at 5 mg/kg, po; format: ADME, organism-based; design: time < 24 hr, dose 5 mg/kg, route oral; conditions: plasma; in short: as §2
# [17] = Half life in Sprague-Dawley rat at 2 mg/kg, iv; format: ADME, organism-based; design: dose 2 mg/kg, route intravenous; conditions: in vivo; in short: as §3
# [18] = target: Cyclin-dependent kinase 1 (Homo sapiens, UniProt P06493); test: Inhibition of CDK1
# Cyclin-dependent kinase 1, sequence (P06493 whole entry): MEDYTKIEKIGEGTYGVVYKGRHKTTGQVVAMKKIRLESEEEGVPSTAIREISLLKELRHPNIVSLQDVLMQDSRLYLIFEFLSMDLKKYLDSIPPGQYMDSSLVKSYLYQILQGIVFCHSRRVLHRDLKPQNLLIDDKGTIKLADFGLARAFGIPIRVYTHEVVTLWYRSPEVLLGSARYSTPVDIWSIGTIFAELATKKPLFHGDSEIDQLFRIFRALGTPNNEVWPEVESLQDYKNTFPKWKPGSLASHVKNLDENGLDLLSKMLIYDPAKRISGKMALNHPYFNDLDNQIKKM
# [19] = target: Vascular endothelial growth factor receptor 2 (Homo sapiens, UniProt P35968); test: Inhibition of KDR
# Vascular endothelial growth factor receptor 2, sequence (P35968 whole entry): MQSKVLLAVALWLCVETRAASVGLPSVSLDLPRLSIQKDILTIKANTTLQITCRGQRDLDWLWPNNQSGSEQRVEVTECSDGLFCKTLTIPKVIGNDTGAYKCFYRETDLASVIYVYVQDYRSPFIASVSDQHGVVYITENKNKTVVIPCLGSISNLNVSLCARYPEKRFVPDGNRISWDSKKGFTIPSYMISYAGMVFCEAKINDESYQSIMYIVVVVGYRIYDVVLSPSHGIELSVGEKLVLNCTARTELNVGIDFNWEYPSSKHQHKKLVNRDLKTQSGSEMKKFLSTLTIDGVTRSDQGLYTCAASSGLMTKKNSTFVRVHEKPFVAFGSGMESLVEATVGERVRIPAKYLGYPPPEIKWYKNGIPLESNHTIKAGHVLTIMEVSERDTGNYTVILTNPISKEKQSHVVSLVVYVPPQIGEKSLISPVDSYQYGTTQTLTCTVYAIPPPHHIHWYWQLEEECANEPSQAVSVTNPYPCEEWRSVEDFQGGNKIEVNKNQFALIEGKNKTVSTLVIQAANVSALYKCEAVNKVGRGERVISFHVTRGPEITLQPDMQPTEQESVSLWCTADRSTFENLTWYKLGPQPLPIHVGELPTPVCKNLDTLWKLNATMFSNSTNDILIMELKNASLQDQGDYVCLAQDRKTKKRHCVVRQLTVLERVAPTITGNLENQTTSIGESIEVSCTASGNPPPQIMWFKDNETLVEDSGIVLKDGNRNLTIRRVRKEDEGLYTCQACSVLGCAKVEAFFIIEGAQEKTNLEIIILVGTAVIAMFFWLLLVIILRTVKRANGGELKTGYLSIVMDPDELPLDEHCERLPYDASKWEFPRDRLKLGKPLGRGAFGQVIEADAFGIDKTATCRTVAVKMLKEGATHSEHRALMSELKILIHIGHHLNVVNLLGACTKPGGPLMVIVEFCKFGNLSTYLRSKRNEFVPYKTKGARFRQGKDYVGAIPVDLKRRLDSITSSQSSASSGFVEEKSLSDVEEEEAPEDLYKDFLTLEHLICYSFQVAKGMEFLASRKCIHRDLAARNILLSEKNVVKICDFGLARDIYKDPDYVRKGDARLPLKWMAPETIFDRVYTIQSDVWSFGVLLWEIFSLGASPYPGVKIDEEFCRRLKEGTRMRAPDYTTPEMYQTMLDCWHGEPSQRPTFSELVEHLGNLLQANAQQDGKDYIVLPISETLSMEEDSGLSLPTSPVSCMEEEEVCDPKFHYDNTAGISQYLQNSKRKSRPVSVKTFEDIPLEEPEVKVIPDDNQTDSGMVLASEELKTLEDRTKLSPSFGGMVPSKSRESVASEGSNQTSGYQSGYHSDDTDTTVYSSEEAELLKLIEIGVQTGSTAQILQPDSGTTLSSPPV
# [20] = tested on: U-87MG ATCC; test: Selectivity ratio of IC50 for AKT1 in human U87MG cells to IC50 for AKT1; format: cell-based
# [21] = Clearance in Sprague-Dawley rat at 2 mg/kg, iv; format: ADME, organism-based; design: dose 2 mg/kg, route intravenous; conditions: in vivo; in short: as §3
# T1 sequence (P31749 whole entry): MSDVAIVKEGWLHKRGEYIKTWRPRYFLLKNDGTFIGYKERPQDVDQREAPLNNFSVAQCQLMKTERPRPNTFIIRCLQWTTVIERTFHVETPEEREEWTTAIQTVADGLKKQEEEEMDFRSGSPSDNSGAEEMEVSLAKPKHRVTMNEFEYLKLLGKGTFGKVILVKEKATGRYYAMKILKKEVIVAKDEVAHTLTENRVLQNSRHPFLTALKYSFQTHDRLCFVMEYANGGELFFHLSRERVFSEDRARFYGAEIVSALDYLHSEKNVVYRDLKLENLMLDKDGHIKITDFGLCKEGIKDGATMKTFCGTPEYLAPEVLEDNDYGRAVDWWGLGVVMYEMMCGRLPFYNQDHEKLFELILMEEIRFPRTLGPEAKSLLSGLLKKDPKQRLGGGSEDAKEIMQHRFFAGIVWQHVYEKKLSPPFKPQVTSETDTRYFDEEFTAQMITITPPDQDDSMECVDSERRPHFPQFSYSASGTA
Compound,IC50 [1],IC50 [2],IC50 [3],IC50 [4],also measured
N[C@H](CNc1ncc(-c2ccc3[nH]c(=O)sc3c2)s1)Cc1ccc(C(F)(F)F)cc1,143 nM,920 nM,27 nM,285 nM,–
N[C@H](CNc1nnc(-c2ccc3cnccc3c2)o1)Cc1ccc(C(F)(F)F)cc1,133 nM,–,85 nM,348 nM,–
N[C@H](CNc1ncc(-c2ccc3c(c2)CC(=O)N3)s1)Cc1ccc(C(F)(F)F)cc1,–,300 nM,18.3 nM,185 nM,inhibition in vivo at 30 mg/kg [5]: 93%; Cmax [6]: 417 ng/mL; IC50 [7]: 110 nM; Activity [8]: 2%; Vd [9]: 6.8 L/kg; bioavailability [10]: 64%; inhibition [11]: Dose-dependent effect; inhibition in vivo at 30 mg/kg [12]: 43%; concentration at 3 h [13]: 6.2 µM; concentration at 6 h [14]: 3.5 µM; IC50 [15]: 630 nM; AUC(0-t) at 24 h [16]: 2600 ng·h/mL; half-life [17]: 4.3 h; IC50 [18]: 250 nM; IC50 [19]: 300 nM
N[C@H](CNc1ncc(-c2ccc3cncnc3c2)s1)Cc1ccc(C(F)(F)F)cc1,126 nM,1300 nM,35 nM,136 nM,Ratio IC50 [20]: 37
Nc1cc2cc(-c3cnc(NC[C@@H](N)Cc4ccc(C(F)(F)F)cc4)s3)ccc2cn1,8.6 nM,890 nM,11.6 nM,15.4 nM,Ratio IC50 [20]: 77
N[C@H](CNc1ncc(-c2ccc3nnccc3c2)s1)Cc1ccc(C(F)(F)F)cc1,489 nM,–,141 nM,> 2000 nM,–
N[C@H](CCc1cc(-c2ccc3cnccc3c2)no1)Cc1ccc(C(F)(F)F)cc1,50 nM,3800 nM,40 nM,117 nM,Ratio IC50 [20]: 95
N[C@H](CNc1ncc(-c2ccc3[nH]ncc3c2)s1)Cc1ccc(Cl)cc1,39.9 nM,730 nM,8.5 nM,–,Ratio IC50 [20]: 86
Cn1ncc2ccc(-c3cnc(NC[C@@H](N)Cc4ccc(C(F)(F)F)cc4)s3)cc21,230 nM,–,895 nM,–,–
N[C@H](CNc1ncc(-c2ccc3[nH]c(=O)oc3c2)s1)Cc1ccc(C(F)(F)F)cc1,326 nM,500 nM,8 nM,138 nM,clearance [21]: 26.7 mL/min/kg; Cmax [6]: 68 ng/mL; Vd [9]: 6.7 L/kg; bioavailability [10]: 11%; AUC(0-t) at 24 h [16]: 348 ng·h/mL; half-life [17]: 3.8 h
N[C@H](CNc1cc(-c2ccc3cnccc3c2)no1)Cc1ccc(C(F)(F)F)cc1,40 nM,–,17 nM,93 nM,–
N[C@H](CNc1ncc(-c2ccc3cn[nH]c3c2)s1)Cc1ccc(C(F)(F)F)cc1,334 nM,–,613 nM,> 1000 nM,–
N[C@H](CNc1cnc(-c2ccc3cnccc3c2)s1)Cc1ccc(C(F)(F)F)cc1,187 nM,–,404 nM,1070 nM,–
Nc1noc2ccc(-c3cnc(NC[C@@H](N)Cc4ccc(C(F)(F)F)cc4)s3)cc12,417 nM,–,453 nM,> 2000 nM,–
N[C@H](CNc1ncc(-c2ccc3cnccc3c2)s1)Cc1ccc(C(F)(F)F)cc1,5.9 nM,430 nM,4.9 nM,12.4 nM,clearance [21]: 45 mL/min/kg; Cmax [6]: 66 ng/mL; Vd [9]: 7.1 L/kg; bioavailability [10]: 20%; Ratio IC50 [20]: 88; inhibition in vivo at 30 mg/kg [12]: 4%; concentration at 6 h [14]: 1.5 µM; AUC(0-t) at 24 h [16]: 387 ng·h/mL; half-life [17]: 2.9 h
N[C@H](CNc1ncc(-c2ccc3cn[nH]c(=O)c3c2)s1)Cc1ccc(C(F)(F)F)cc1,485 nM,–,> 1000 nM,> 1000 nM,–
Cn1c(=O)[nH]c2ccc(-c3cnc(NC[C@@H](N)Cc4ccc(C(F)(F)F)cc4)s3)cc21,179 nM,630 nM,15.4 nM,276 nM,–
N[C@H](CCc1nc(-c2ccc3cnccc3c2)no1)Cc1ccc(C(F)(F)F)cc1,980 nM,–,1600 nM,4630 nM,–
N[C@H](CNc1ncc(-c2ccc3c(c2)CCC(=O)N3)s1)Cc1ccc(C(F)(F)F)cc1,2400 nM,–,3320 nM,> 25000 nM,–
N[C@H](CNc1nnc(-c2ccc3cnccc3c2)s1)Cc1ccc(C(F)(F)F)cc1,7.6 nM,–,3.2 nM,–,–
Cn1nc(N)c2ccc(-c3cnc(NC[C@@H](N)Cc4ccc(C(F)(F)F)cc4)s3)cc21,119 nM,–,2410 nM,> 2000 nM,–
N[C@H](CNc1ncc(-c2ccc3c(c2)CNC3=O)s1)Cc1ccc(C(F)(F)F)cc1,356 nM,6000 nM,95 nM,> 9000 nM,–
NC(=O)c1ccc(-c2cnc(NC[C@@H](N)Cc3ccc(C(F)(F)F)cc3)s2)cc1,> 3000 nM,–,> 3000 nM,> 10000 nM,–
